Reference: ChEMBL document CHEMBL1129478, “Structure-activity relationship studies of novel 4-[2-[bis(4-fluorophenyl)methoxy]ethyl]-1-(3-phenylpropyl)piperidine analogs: synthesis and biological evaluation at the dopamine and serotonin transporter sites” (J Med Chem, 1996)

How the values were obtained:
[1] = target: Sodium-dependent dopamine transporter (Rattus norvegicus, UniProt P23977); assay: Binding affinity at dopamine transporter from rat striatal membrane tissue by [3H]CFT displacement.; format: tissue-based, Striatum
Sodium-dependent dopamine transporter, sequence (P23977 whole entry): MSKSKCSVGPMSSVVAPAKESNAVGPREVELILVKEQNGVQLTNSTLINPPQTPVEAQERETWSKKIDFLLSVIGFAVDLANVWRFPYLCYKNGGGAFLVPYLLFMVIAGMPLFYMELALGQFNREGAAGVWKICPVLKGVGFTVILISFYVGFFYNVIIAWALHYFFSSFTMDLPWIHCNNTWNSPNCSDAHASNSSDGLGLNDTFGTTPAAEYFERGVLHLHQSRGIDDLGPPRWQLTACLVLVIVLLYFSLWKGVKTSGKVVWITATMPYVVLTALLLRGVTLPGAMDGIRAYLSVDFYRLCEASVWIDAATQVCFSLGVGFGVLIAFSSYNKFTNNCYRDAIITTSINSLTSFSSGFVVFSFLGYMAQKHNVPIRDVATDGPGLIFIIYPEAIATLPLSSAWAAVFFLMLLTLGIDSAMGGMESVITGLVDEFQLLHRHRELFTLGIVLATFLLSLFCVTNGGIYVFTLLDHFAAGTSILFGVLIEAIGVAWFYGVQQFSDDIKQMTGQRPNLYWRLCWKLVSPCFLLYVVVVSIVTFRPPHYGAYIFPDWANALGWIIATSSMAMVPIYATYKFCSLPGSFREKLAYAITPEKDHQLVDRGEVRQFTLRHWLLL
Procedure, shortened: (§1)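 Rat striatal P2 membranes: tissue homogenised in 0.32 M sucrose, pellet polytronned in ice-cold 35 mM sodium phosphate, pH 7.4. Incubation 2 h on ice, final sodium phosphate 30 mM, final DMSO 0.5%. Five inhibitor concentrations set after range-finding. Mean ± SEM of 3–5 (DAT, [3H]CFT) or 2–3 (SERT, [3H]citalopram) independent experiments, each in triplicate.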

[2] = target: Monoamine transporters; serotonin & dopamine (Rattus norvegicus) (UniProt P31652+P23977); assay: Selectivity for serotonin and dopamine transporters; format: protein assay
Monoamine transporters; serotonin & dopamine (Rattus norvegicus), sequence (P23977 whole entry, looked up): as the sequence (P23977 whole entry) above
Monoamine transporters; serotonin & dopamine (Rattus norvegicus), sequence (P31652 whole entry, looked up): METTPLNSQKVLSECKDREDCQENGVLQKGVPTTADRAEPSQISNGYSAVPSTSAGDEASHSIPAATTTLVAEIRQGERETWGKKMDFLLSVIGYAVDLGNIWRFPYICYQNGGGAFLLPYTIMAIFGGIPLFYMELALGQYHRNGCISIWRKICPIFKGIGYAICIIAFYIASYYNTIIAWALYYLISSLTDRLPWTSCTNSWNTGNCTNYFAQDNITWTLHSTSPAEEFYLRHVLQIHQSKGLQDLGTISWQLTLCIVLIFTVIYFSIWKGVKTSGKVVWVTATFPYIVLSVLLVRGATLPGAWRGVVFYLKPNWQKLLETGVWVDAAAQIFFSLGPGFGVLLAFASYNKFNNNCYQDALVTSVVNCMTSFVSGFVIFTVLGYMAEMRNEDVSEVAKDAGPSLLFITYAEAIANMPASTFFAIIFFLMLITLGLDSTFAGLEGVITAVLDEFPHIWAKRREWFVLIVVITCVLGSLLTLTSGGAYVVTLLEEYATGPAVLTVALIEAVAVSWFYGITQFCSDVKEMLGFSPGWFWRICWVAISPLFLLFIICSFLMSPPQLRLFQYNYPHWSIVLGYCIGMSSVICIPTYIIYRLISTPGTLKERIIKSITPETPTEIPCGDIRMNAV

[3] = target: Sodium-dependent serotonin transporter (Rattus norvegicus, UniProt P31652); assay: Binding affinity at serotonin transporter from rat brain striatal membrane by [3H]citalopram displacement.; format: tissue-based; procedure, shortened: as §1
Sodium-dependent serotonin transporter, sequence (P31652 whole entry): as the sequence (P31652 whole entry, looked up) above

| Compound | IC50 [1] [µM] | Selectivity [2] | IC50 [3] [µM] |
| --- | --- | --- | --- |
| c1ccc(CCN2CCC(COC(c3ccccc3)c3ccccc3)CC2)cc1 | 0.108 | 4.2 | 0.456 |
| Fc1ccc(C(OCC2CCN(CCCc3ccccc3)CC2)c2ccc(F)cc2)cc1 | 0.013 | 8.6 | 0.112 |
| Fc1ccc(C(OCCC2CCN(Cc3ccccc3)CC2)c2ccc(F)cc2)cc1 | 0.0097 | 20 | 0.198 |
| Fc1ccc(C(OCC2CCN(Cc3ccccc3)CC2)c2ccc(F)cc2)cc1 | 0.126 | 6 | 0.761 |
| Clc1ccc(C(OCCC2CCN(CCc3ccccc3)CC2)c2ccc(Cl)cc2)cc1 | 0.115 | 3.6 | 0.414 |
| c1ccc(CCCN2CCC(COC(c3ccccc3)c3ccccc3)CC2)cc1 | 0.0145 | 4 | 0.058 |
| Clc1ccc(C(OCCC2CCN(CCCc3ccccc3)CC2)c2ccc(Cl)cc2)cc1 | 0.065 | 3.5 | 0.224 |
| Fc1ccc(C(OCC2CCN(CCc3ccccc3)CC2)c2ccc(F)cc2)cc1 | 0.0135 | 17.5 | 0.237 |
| c1ccc(CCCN2CCC(CCOC(c3ccccc3)c3ccccc3)CC2)cc1 | 0.012 | 20 | 0.232 |
| Brc1ccc(C(OCCC2CCN(CCc3ccccc3)CC2)c2ccc(Br)cc2)cc1 | 0.382 | 1.6 | 0.638 |
| c1ccc(CN2CCC(CCOC(c3ccccc3)c3ccccc3)CC2)cc1 | 0.0152 | 49 | 0.743 |
| Brc1ccc(C(OCCC2CCN(CCCc3ccccc3)CC2)c2ccc(Br)cc2)cc1 | 0.159 | 5.2 | 0.835 |
| c1ccc(CN2CCC(COC(c3ccccc3)c3ccccc3)CC2)cc1 | 0.702 | 0.7 | 0.544 |
| Fc1ccc(C(OCCC2CCN(CCCc3ccccc3)CC2)c2ccc(F)cc2)cc1 | 0.0167 | 3.3 | 0.055 |
| COc1ccc(C(OCCC2CCN(CCCc3ccccc3)CC2)c2ccc(OC)cc2)cc1 | 0.255 | 1.3 | 0.34 |
| Cc1ccc(C(OCCC2CCN(CCc3ccccc3)CC2)c2ccc(C)cc2)cc1 | 0.311 | 2.8 | 0.888 |
| c1ccc(CCN2CCC(CCOC(c3ccccc3)c3ccccc3)CC2)cc1 | – | – | 0.102 |
| Fc1ccc(C(OCCC2CCN(CCc3ccccc3)CC2)c2ccc(F)cc2)cc1 | – | – | 0.0319 |
